What was measured:
[1] = system: HLA-A2; experiment: HLA stabilization assay for peptide binding to HLA class I molecules; parameters: species or system human; conditions: mean value from two experiments; normalized to HIV (40 μM peptide)
[2] = system: cancer cells; experiment: cold target inhibition assay; type: cell-based; conditions: unlabeled peptide-loaded T2 cells, inhibitor:target ratio 20:1; singlets
Outline: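 51Cr-labeled (1 h) cancer cell line targets, including an HLA-A2− breast cancer line, were co-cultured 4 h with the peptide-specific CTL clone. The clone came from RCC-patient PBLs and was maintained on 120 U/ml IL-2. Unlabeled peptide-loaded T2 cells were added at 20-fold excess over targets. Supernatant 51Cr was gamma-counted.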

[3] = system: T2 cells; type: cell-based, human; conditions: 4 h 51Cr release; singlets
Outline: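 Effector: a clone from RCC-patient PBLs given repeated peptide-loaded autologous DC and PBL stimulations, limiting-dilution cloned, and kept on 120 U/ml IL-2. […] Supernatant 51Cr was gamma-counted.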

[4] = system: PBLs from cancer patients; experiment: IFN-γ ELISPOT assay, cancer patients; type: cell-based, human; conditions: all cancer patients tested (BC, MM, RCC)
Outline: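 Cells were monocyte-depleted, cryopreserved leukapheresis PBLs from end-stage breast cancer, MM and RCC patients. They were stimulated once with 20 µM peptide, given 40 U/ml IL-2 next day, and tested after 7–8 days. The overnight IFN-γ ELISPOT used 3 × 10^5 cells/well in duplicate ± 5 µM peptide, with 10^4 T2 cells per well. Responders: background-subtracted mean spots ±½ SD >25 per 10^5 cells.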

Sequence	HLA-A2 stabilization relative to HIV [1]	inhibition of cancer cell lysis by cold T2 target cells presenting the peptide [2]	lysis of peptide-loaded T2 cells by CB204-specific CTL clone [3]	cancer patients with spontaneous T-cell responses [4] [%]
ILIDWLVQV [CB204]	stabilizes HLA-A2 to a higher degree than HIV	inhibited lysis of cancer cells	able to lyse T2 cells loaded with CB204	73
ILKEPVHGV [HIV-1 pol476–484, reference compound]	–	–	not T2 cells loaded with an irrelevant HIV peptide	–
